Experimental data from ChEMBL document CHEMBL1667802, “1H-imidazo[4,5-c]pyridine-4-carbonitrile as cathepsin S inhibitors: separation of desired cellular activity from undesired tissue accumulation through optimization of basic nitrogen pka” (Bioorg Med Chem Lett, 2011).

What was measured:
Liver microsomes [1] = test: Stability in Sprague-Dawley rat liver microsome; assay type: ADME
[2] = Stability in C57 mouse liver microsome; assay type: ADME; details: microsomes
Cathepsin B = Cathepsin B (Homo sapiens, UniProt P07858); test: Inhibition of human cathepsin B
Cathepsin L2 = biological target: T1, Cathepsin L2 (Homo sapiens, UniProt O60911); test: Inhibition of human cathepsin V
T1 sequence (O60911 whole entry): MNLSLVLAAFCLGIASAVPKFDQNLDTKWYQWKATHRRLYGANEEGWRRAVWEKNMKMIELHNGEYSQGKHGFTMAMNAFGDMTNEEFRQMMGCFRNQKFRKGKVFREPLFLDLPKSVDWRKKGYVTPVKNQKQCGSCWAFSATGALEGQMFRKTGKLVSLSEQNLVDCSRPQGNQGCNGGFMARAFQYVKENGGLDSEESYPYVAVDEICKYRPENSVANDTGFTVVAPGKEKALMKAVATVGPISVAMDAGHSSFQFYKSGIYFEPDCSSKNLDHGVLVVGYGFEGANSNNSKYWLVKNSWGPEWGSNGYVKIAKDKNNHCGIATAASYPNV

Procathepsin L = Procathepsin L (Homo sapiens, UniProt P07711); test: Inhibition of human cathepsin L
Liver microsomes [3] = test: Stability in human liver microsome; assay type: ADME
[4] = Ratio of drug level in spleen to plasma in C57BI/6 mouse at 30 mg/kg, po after 4 hrs; assay type: ADME, organism-based; parameters: dose 30 mg/kg, route oral
Summary of the method: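 Male or female unspecified 18–25 g C57Bl/6 mice received the HCl salt at 30 mg/kg by oral gavage in 0.5% gelatin, 5% mannitol in water. Blood and spleen were collected after dosing and total compound levels measured. The spleen/plasma ratio was taken from total spleen and total plasma concentrations (nM).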

[5] = Drug level in C57BI/6 mouse spleen at 30 mg/kg, po after 4 hrs; assay type: ADME, organism-based; parameters: dose 30 mg/kg, route oral; details: read-out: Drug uptake
[6] = Drug level in C57BI/6 mouse plasma at 30 mg/kg, po after 4 hrs; assay type: ADME, organism-based; parameters: dose 30 mg/kg, route oral
Plasma = test: Drug level in C57BI/6 mouse plasma at 30 mg/kg, po; assay type: ADME, organism-based; parameters: dose 30 mg/kg, route oral; details: in vivo
[7] = Ratio of drug level in spleen to plasma in C57BI/6 mouse at 30 mg/kg, po; assay type: ADME, organism-based; parameters: dose 30 mg/kg, route oral
Summary of the method: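 HCl salt given by oral gavage at 30 mg/kg in 0.5% gelatin, 5% mannitol in water to C57Bl/6 mice of 18–25 g. Blood and spleen collected 2 h after dosing and total compound level measured in each. Ratio taken as total spleen over total plasma concentration.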

Spleen = test: Drug level in C57BI/6 mouse spleen at 30 mg/kg, po; assay type: ADME, organism-based; parameters: dose 30 mg/kg, route oral; details: in vivo, read-out: Drug uptake
Cathepsin S [8] = biological target: T2, Cathepsin S (Homo sapiens, UniProt P25774); test: Inhibition of cathepsin S in human JY cells assessed as accumulation of lip10 by Western blot analysis; assay type: cell-based
Cathepsin S [9] = biological target: T2, Cathepsin S; test: Inhibition of human cathepsin S
[10] = Cmax in C57 mouse at 2 mg/kg, iv or 10 mg/kg, po; assay type: ADME, organism-based; details: in vivo
Summary of the method: (§1)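 Pharmacokinetics in male C57 mice, Sprague Dawley rats and Cynomolgus monkeys. Dosing was 2 mg/kg iv and 10 mg/kg po, with oral vehicle gelatin/mannitol. Parameters reported are clearance, Vss, Cmax and oral bioavailability (F %).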

[11] = Dissociation constant, pKa of the compound; assay type: physicochemical
Cathepsin K = biological target: T3, Cathepsin K (Homo sapiens, UniProt P43235); test: Inhibition of human cathepsin K
T3 sequence (P43235 whole entry): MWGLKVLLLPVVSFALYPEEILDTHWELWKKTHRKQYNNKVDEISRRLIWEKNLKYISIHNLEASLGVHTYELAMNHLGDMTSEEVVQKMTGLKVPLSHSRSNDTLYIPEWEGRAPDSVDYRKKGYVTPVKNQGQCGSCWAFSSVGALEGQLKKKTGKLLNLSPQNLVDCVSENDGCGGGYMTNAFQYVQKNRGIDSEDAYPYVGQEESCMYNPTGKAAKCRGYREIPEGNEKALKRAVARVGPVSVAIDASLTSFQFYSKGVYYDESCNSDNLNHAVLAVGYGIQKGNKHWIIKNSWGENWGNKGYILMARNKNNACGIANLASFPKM

[12] = Volume of distribution at steady state in Sprague-Dawley rat at 2 mg/kg, iv or 10 mg/kg, po; assay type: ADME, organism-based; details: in vivo, read-out: Vdss; summary of the method: as §1
[13] = Clearance in C57 mouse at 2 mg/kg, iv or 10 mg/kg, po; assay type: ADME, organism-based; details: in vivo; summary of the method: as §1
[14] = Clearance in Sprague-Dawley rat at 2 mg/kg, iv or 10 mg/kg, po; assay type: ADME, organism-based; details: in vivo; summary of the method: as §1
[15] = Oral bioavailability in Sprague-Dawley rat at 2 mg/kg, iv or 10 mg/kg, po; assay type: ADME, organism-based; details: in vivo; summary of the method: as §1
[16] = Volume of distribution at steady state in C57 mouse at 2 mg/kg, iv or 10 mg/kg, po; assay type: ADME, organism-based; details: in vivo, read-out: Vdss; summary of the method: as §1
[17] = Oral bioavailability in C57 mouse at 2 mg/kg, iv or 10 mg/kg, po; assay type: ADME, organism-based; details: in vivo; summary of the method: as §1
[18] = Cmax in Sprague-Dawley rat at 2 mg/kg, iv or 10 mg/kg, po; assay type: ADME, organism-based; details: in vivo; summary of the method: as §1
Cathepsin S [19] = biological target: Cathepsin S (Mus musculus, UniProt O70370); test: Inhibition of mouse cathepsin S
[20] = Cmax in cynomolgus monkey at 2 mg/kg, iv or 10 mg/kg, po; assay type: ADME, organism-based, Macaca fascicularis; details: in vivo; summary of the method: as §1
[21] = Oral bioavailability in cynomolgus monkey at 2 mg/kg, iv or 10 mg/kg, po; assay type: ADME, organism-based, Macaca fascicularis; details: in vivo; summary of the method: as §1
[22] = Volume of distribution at steady state in cynomolgus monkey at 2 mg/kg, iv or 10 mg/kg, po; assay type: ADME, organism-based, Macaca fascicularis; details: in vivo, read-out: Vdss; summary of the method: as §1
[23] = Clearance in cynomolgus monkey at 2 mg/kg, iv or 10 mg/kg, po; assay type: ADME, organism-based, Macaca fascicularis; details: in vivo; summary of the method: as §1

Chain of Procathepsin L (P07711 whole entry): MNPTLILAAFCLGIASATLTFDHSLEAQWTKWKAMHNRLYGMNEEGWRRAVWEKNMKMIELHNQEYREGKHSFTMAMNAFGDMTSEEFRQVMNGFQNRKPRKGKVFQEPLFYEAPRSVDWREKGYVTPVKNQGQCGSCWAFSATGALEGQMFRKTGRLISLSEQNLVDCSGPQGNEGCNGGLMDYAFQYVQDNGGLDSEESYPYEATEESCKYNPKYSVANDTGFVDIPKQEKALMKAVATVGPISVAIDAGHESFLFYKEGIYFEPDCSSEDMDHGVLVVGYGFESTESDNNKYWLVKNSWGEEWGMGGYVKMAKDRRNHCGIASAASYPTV
T2 sequence (P25774 whole entry): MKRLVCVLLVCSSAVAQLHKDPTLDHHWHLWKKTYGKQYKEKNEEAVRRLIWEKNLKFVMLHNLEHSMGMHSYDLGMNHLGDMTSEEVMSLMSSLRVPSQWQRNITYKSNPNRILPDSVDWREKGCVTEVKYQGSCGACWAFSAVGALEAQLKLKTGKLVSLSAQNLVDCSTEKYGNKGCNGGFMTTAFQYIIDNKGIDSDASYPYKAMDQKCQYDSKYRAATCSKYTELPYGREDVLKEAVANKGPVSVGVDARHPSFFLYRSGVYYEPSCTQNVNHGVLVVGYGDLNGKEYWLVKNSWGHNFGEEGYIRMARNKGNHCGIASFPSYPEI
Chain of Cathepsin S (Mus musculus, UniProt O70370) (O70370 whole entry): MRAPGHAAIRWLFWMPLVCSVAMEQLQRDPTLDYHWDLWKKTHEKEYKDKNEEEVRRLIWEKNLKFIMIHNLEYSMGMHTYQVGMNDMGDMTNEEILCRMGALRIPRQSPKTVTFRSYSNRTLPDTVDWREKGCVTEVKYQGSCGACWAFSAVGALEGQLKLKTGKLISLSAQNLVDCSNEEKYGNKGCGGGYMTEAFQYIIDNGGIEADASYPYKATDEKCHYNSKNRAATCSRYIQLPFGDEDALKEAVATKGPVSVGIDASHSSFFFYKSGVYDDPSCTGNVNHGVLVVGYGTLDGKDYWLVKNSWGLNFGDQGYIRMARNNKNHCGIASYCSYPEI

Row | SMILES | IC50 (Cathepsin B) [nM] | IC50 (Cathepsin L2) [nM] | IC50 (Procathepsin L) [nM] | concentration (Plasma) [µM] | Kp [7] | concentration (Spleen) [µM] | IC50 (Cathepsin S [8]) [nM] | IC50 (Cathepsin S [9]) [nM] | pKa [11] | IC50 (Cathepsin K) [nM] | also measured
1 | CN(C)CCCOc1ccc(-c2cc3c(ncn3C)c(C#N)n2)cc1C(F)(F)F | > 10000 | > 10000 | > 10000 |  |  |  |  |  |  |  | Kp at 4 h [4]: 26; concentration at 4 h [5]: 2.43 µM; concentration at 4 h [6]: 0.094 µM
2 | CCN1CCN(CCCOc2ccc(-c3cc4c(ncn4C)c(C#N)n3)cc2C(F)(F)F)CC1 | > 10000 | > 10000 | > 10000 | 0.09 | 51 | 4.57 |  |  |  |  | 
3 | Cc1nnc(CN2CCC(CCOc3ccc(-c4cc5c(ncn5C)c(C#N)n4)cc3C(F)(F)F)CC2)o1 | > 10000 | > 10000 | > 10000 | 6.37 | 2.9 | 18.2 | 123 | 14.1 | 5.6 | 813 | 
4 | Cc1noc(CN2CCC(CCOc3ccc(-c4cc5c(ncn5C)c(C#N)n4)cc3C(F)(F)F)CC2)n1 | > 10000 | > 10000 | > 10000 | 5.66 | 0.7 | 4.09 | 294 | 18.6 | 5.3 | 1150 | 
5 | CC(=O)N1CCC(CCOc2ccc(-c3cc4c(ncn4C)c(C#N)n3)cc2C(F)(F)F)CC1 | > 10000 | > 10000 | > 10000 |  |  |  | 235 | 13 |  | 1910 | 

Now from value to molecule, other results behind:

Row | IC50 (Cathepsin B) [nM] | IC50 (Cathepsin L2) [nM] | IC50 (Procathepsin L) [nM] | concentration (Plasma) [µM] | Kp [7] | concentration (Spleen) [µM] | IC50 (Cathepsin S [8]) [nM] | IC50 (Cathepsin S [9]) [nM] | pKa [11] | IC50 (Cathepsin K) [nM] | SMILES | also measured
6 | > 10000 | > 10000 | > 10000 |  |  |  |  |  |  |  | Cn1cnc2c(C#N)nc(-c3ccc(OCCC4CCNCC4)c(C(F)(F)F)c3)cc21 | Stability (Liver microsomes [1]): Stable; Stability [2]: Stable; Stability (Liver microsomes [3]): Stable
7 | > 10000 | > 10000 | > 10000 |  |  |  | 10 | 7.9 |  |  | CN1CCC(CCOc2ccc(-c3cc4c(ncn4C)c(C#N)n3)cc2C(F)(F)F)CC1 | 
8 | > 10000 | > 10000 | > 10000 | 1.03 | 11.4 | 11.7 | 22 |  | 7.5 | 407 | CN(C)C(=O)CN1CCC(CCOc2ccc(-c3cc4c(ncn4C)c(C#N)n3)cc2C(F)(F)F)CC1 | Cmax [10]: 296 ng/mL; Vd [12]: 9.8 L/kg; clearance [13]: 79.4 mL/min/kg; clearance [14]: 93.5 mL/min/kg; bioavailability [15]: 8.93%; Vd [16]: 6.17 L/kg; bioavailability [17]: 62%; Cmax [18]: 13.4 ng/mL
9 | > 10000 | > 10000 | > 10000 | 3.4 | 5.8 | 19.6 | 12 | 3.3 | 7.9 | 288 | Cc1noc(C)c1CN1CCC(CCOc2ccc(-c3cc4c(ncn4C)c(C#N)n3)cc2C(F)(F)F)CC1 | 
10 | > 10000 | > 10000 | > 10000 | 6.61 | 1.9 | 12.5 | 39 | 7.9 | 6.3 | 708 | Cn1cnc2c(C#N)nc(-c3ccc(OCCC4CCN(Cc5ncco5)CC4)c(C(F)(F)F)c3)cc21 | Cmax [10]: 3160 ng/mL; IC50 (Cathepsin S [19]): 1.6 nM; Cmax [20]: 234 ng/mL; bioavailability [21]: 9%; Vd [12]: 2.43 L/kg; clearance [13]: 13.9 mL/min/kg; Vd [22]: 0.6 L/kg; clearance [14]: 73.8 mL/min/kg; bioavailability [15]: 3.6%; Vd [16]: 1.48 L/kg; bioavailability [17]: 112%; clearance [23]: 10 mL/min/kg; Cmax [18]: 9.64 ng/mL
11 | > 10000 | > 10000 | > 10000 |  |  |  | 353 | 27 |  | 2340 | Cn1cnc2c(C#N)nc(-c3ccc(OCCC4CCN(S(C)(=O)=O)CC4)c(C(F)(F)F)c3)cc21 | 
